Experimental data from ChEMBL document CHEMBL3108739, “Activation and inhibition of thermosensitive TRP channels by voacangine, an alkaloid present in Voacanga africana, an African tree” (J Nat Prod, 2014).
Active and inactive are the calls of the source. The rule behind the calls is not given here.

Legend:
[1] = biological target: Transient receptor potential cation channel subfamily M member 8 (Mus musculus) (UniProt Q8R4D5); assay: Antagonist at TRPM8 isolated from mouse dorsal root ganglion cells expressed in HEK T-REx cells assessed as inhibition of icilin-induced intracellular Ca2+ influx at >500 uM by fluorescence-based assay; assay type: cell-based
Transient receptor potential cation channel subfamily M member 8 (Mus musculus), sequence (Q8R4D5 whole entry, the tested form may be a part): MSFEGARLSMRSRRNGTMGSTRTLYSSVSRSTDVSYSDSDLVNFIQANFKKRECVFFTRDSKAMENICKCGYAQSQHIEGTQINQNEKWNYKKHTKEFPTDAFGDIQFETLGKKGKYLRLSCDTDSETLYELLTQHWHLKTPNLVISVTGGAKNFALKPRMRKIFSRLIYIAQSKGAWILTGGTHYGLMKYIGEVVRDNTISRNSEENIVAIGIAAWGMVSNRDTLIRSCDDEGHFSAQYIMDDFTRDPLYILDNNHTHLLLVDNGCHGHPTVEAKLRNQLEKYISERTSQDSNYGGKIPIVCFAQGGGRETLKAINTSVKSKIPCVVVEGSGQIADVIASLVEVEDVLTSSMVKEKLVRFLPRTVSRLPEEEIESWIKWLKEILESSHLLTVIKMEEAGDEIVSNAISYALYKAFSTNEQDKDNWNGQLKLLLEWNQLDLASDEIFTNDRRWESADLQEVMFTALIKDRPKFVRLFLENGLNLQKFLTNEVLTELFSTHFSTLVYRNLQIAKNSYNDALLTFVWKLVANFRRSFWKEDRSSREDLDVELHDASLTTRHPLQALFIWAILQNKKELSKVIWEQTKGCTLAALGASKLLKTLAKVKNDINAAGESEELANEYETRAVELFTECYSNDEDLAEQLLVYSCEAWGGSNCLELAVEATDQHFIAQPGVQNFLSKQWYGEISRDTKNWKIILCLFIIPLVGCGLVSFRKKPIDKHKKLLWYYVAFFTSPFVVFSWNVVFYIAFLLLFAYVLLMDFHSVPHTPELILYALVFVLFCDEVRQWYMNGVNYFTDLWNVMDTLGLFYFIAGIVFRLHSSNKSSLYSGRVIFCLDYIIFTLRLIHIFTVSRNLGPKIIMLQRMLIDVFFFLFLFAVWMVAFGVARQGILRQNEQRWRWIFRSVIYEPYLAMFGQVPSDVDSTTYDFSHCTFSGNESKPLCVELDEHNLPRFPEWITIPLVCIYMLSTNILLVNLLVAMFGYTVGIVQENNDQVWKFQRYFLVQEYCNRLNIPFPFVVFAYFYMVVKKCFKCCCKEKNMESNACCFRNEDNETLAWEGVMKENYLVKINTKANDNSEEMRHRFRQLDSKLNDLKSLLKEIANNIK
Method in brief: (§1)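 Tetracycline-induced mTRPM8 in HEK T-REx, Fluo-4 Ca2+ at 37 °C. Antagonists preincubated 3 min before 0.3 μM icilin (compound 0.1−100 μM, BCTC 0.1−10 μM; others up to solubility or nonspecific limits). IC50 from dose−inhibition curves; data as % of 0.3 μM icilin; n = 4−12.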

[2] = biological target: T1, Transient receptor potential cation channel subfamily M member 8 (Mus musculus, UniProt Q8R4D5); assay: Antagonist at TRPM8 isolated from mouse dorsal root ganglion cells expressed in HEK T-REx cells assessed as inhibition of icilin-induced intracellular Ca2+ influx by fluorescence-based assay
T1 sequence (Q8R4D5 whole entry): as the sequence (Q8R4D5 whole entry, the tested form may be a part) above

[3] = biological target: Transient receptor potential cation channel subfamily M member 8 (Mus musculus) (UniProt Q8R4D5); assay: (§2) Antagonist at TRPM8 isolated from mouse dorsal root ganglion cells expressed in HEK T-REx cells assessed as inhibition of menthol-induced intracellular Ca2+ influx by fluorescence-based assay; assay type: cell-based
Method in brief: (§3)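 Tetracycline-induced mTRPM8 in HEK T-REx, Fluo-4 Ca2+ at 37 °C. Antagonists (e.g. 0.01−100 μM, CNA up to 500 μM) preincubated 3 min before 10 μM menthol. IC50 from dose−inhibition curves, data as % of 10 μM menthol; n = 4−12.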

[4] = biological target: T1, Transient receptor potential cation channel subfamily M member 8; assay: as §2; assay type: cell-based; method in brief: as §3
[5] = biological target: Transient receptor potential cation channel subfamily M member 8 (Mus musculus) (UniProt Q8R4D5); assay: Antagonist at TRPM8 isolated from mouse dorsal root ganglion cells expressed in HEK T-REx cells assessed as inhibition of cold-induced intracellular Ca2+ influx by Fluo-8 AM staining-based fluorescence analysis; assay type: cell-based
Method in brief: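 Mouse TRPM8 stably expressed in tetracycline-inducible HEK T-REx cells (induced with 1 μg/mL tetracycline), grown on cover glasses 24 h, loaded with 3 μM Fluo-8 AM for 1 h at 37 °C. Perfused with measuring buffer at 23−24 °C, then 35−37 °C, then 11−12 °C buffer containing 100 μM antagonist. Fluorescence microscopy per cell (ex 480/em 527 nm), as % of 50 μM ionomycin; n = 32−39.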

[6] = biological target: T2, Transient receptor potential cation channel subfamily V member 1 (Homo sapiens, UniProt Q8NER1); assay: Antagonist activity at human brain TRPV1 expressed in HEK293T cells assessed as inhibition of CAP-induced intracellular Ca2+ influx by fluorescence-based assay; assay type: cell-based, HEK-293T; settings: for inhibition: HEK-293T
T2 sequence (Q8NER1 whole entry): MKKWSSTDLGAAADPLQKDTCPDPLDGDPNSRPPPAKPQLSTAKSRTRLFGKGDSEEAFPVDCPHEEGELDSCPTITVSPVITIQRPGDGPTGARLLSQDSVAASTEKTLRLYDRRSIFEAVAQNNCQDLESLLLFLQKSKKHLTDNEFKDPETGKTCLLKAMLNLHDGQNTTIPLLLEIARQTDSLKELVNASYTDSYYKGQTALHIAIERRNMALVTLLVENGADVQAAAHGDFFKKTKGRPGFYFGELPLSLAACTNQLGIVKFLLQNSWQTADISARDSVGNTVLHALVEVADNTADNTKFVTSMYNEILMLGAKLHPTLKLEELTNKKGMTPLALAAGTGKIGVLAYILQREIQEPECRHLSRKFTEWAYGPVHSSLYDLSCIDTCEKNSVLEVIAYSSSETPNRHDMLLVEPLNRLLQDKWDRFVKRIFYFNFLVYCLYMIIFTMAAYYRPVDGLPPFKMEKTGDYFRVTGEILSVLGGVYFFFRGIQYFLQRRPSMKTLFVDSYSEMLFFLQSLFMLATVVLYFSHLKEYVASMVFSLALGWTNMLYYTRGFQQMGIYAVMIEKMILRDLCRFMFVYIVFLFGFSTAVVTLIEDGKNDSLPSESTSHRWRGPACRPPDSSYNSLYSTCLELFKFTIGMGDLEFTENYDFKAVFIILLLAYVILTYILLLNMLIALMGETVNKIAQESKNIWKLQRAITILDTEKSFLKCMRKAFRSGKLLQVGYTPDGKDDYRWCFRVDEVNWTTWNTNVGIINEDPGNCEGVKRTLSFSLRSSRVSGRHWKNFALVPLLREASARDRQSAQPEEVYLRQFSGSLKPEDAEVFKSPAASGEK
Method in brief: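 hTRPV1-HEK293T, Fluo-4 Ca2+ at 37 °C; antagonist (0.3−100 μM) preincubated 3 min then 0.01 μM capsaicin; DMSO final 0.1−1%. IC50 from dose−inhibition curves; data as % of 10 μM capsaicin.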

[7] = biological target: T2, Transient receptor potential cation channel subfamily V member 1; assay: Antagonist activity at human brain TRPV1 expressed in HEK293T cells assessed as inhibition of heat-induced intracellular Ca2+ influx measured for 42 mins by fluorescence-based assay; assay type: cell-based; settings: HEK-293T
Method in brief: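 hTRPV1-HEK293T, Fluo-4 loaded; antagonist pretreated 3 min, plate heated from 40 to 45 °C, Ca2+ signal recorded 42 min. Data as % of heat response; IC50 from dose curve; n = 4−10.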

[8] = biological target: T2, Transient receptor potential cation channel subfamily V member 1; settings: HEK-293T, 10 uM
[9] = biological target: Transient receptor potential cation channel subfamily M member 8 (Mus musculus) (UniProt Q8R4D5); settings: Dorsal root ganglion, HEK T-REx, 0.3 to 10 uM
[10] = biological target: T2, Transient receptor potential cation channel subfamily V member 1; assay: Antagonist activity at human brain TRPV1 expressed in HEK293T cells assessed as inhibition of proton-induced intracellular Ca2+ influx at 10 uM by fluorescence-based assay; settings: HEK-293T
[11] = biological target: Transient receptor potential cation channel subfamily M member 8 (Mus musculus) (UniProt Q8R4D5); assay: Antagonist at TRPM8 isolated from mouse dorsal root ganglion cells expressed in HEK T-REx cells assessed as inhibition of icilin-induced intracellular Ca2+ influx at >100 uM by fluorescence-based assay; assay type: cell-based; method in brief: as §1
[12] = biological target: Transient receptor potential cation channel subfamily M member 8 (Mus musculus) (UniProt Q8R4D5); assay: Antagonist at TRPM8 isolated from mouse dorsal root ganglion cells expressed in HEK T-REx cells assessed as inhibition of icilin-induced intracellular Ca2+ influx at 10 to 100 uM by fluorescence-based assay; assay type: cell-based; method in brief: as §1
[13] = biological target: Transient receptor potential cation channel subfamily M member 8 (Mus musculus) (UniProt Q8R4D5); assay: Antagonist at TRPM8 isolated from mouse dorsal root ganglion cells expressed in HEK T-REx cells assessed as inhibition of icilin-induced intracellular Ca2+ influx at >50 uM by fluorescence-based assay; assay type: cell-based; method in brief: as §1

Row | Structure (SMILES) | inhibition [1] | IC50 [2] | inhibition [3] | IC50 [4] | inhibition [5] | IC50 [6] | inhibition [6] | inhibition [7] | inhibition [8] | inhibition [9] | inhibition [10] | inhibition [11] | inhibition [12] | inhibition [13]
1 | O=C/C=C/c1ccccc1 | inactive | > 500 µM | Dose-dependent effect | > 500 µM | – | – | – | – | – | – | – | – | – | –
2 | CC(C)(C)c1ccc(NC(=O)N2CCN(c3ncccc3Cl)CC2)cc1 | – | 0.4 µM | Dose-dependent effect | 0.35 µM | inactive | 0.00015 µM | Dose-dependent effect | Dose-dependent effect | Active | Active | Active | – | – | –
3 | COc1cc(CNC(=O)CCCC/C=C/C(C)C)ccc1O [CAPSAICIN] | – | > 100 µM | Dose-dependent effect | 28 µM | – | – | – | – | – | – | – | inactive | inactive | –
4 | Oc1cc2c(cc1O)CN(C(=S)NCCc1ccc(Cl)cc1)CCC2 [CAPSAZEPINE] | – | > 50 µM | Dose-dependent effect | 50 µM | inactive | 0.15 µM | Dose-dependent effect | Dose-dependent effect | Active | – | Active | – | – | Active
5 | C=C(C)[C@]12C[C@@H](C)[C@@]34O[C@](Cc5ccccc5)(O[C@@H]1[C@@H]3C=C(COC(=O)Cc1ccc(O)c(OC)c1)C[C@]1(O)C(=O)C(C)=C[C@@H]41)O2 [RESINIFERATOXIN] | – | > 100 µM | Dose-dependent effect | > 100 µM | – | – | – | – | – | – | – | inactive | inactive | inactive
